Bioassay records as filed in PubChem.
T cell modulator: modulators of CD8 T cell-vesicle binding, primary screen, mouse 2C CD8+ T cells, flow cytometry. 2C CD8+ T cell-vesicle binding; hits give low values. response (vesicle binding), % at 7 µM. 0.068% of 330,000 active. AID 2052, 2009;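 active = response, share of CD8 T cells binding vesicles, and their 90th percentile fluorescence all below set limits, cut at about 80% in these data, passing the limit was not always enough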;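 note: values below 100% mean blocked vesicle binding to the CD8+ T cells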
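Also added: QL9-peptide-loaded Drosophila micro-vesicles bearing Ld, ICAM-1 and B7-1; Test system: purified 2C TCR transgenic mouse naive CD8+ T cells; Measured by: cytometric PE anti-B7-1 and Alexa647 anti-CD8 signals after 1% paraformaldehyde fixation; Timing: binding step 1.5 h, 37 °C, antibody labelling 20 min, ice.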
Mcl1 Noxa PPI: Mcl-1/Noxa binding inhibitors, primary screen, biochemical, TR-FRET, 1536-well | AID 1022, 2008 | TR-FRET Mcl-1/Noxa peptide binding, 2 h | inhibition, % at 21.7 µM | 1.5% of 220,000 active;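 active = compounds that cut the protein-peptide binding signal by more than 50% relative to plate controls in a single-dose test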;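 note: His-tagged Mcl-1 with rhodamine Noxa BH3 peptide and terbium anti-His antibody; 0% = Mcl-1 plus Noxa peptide wells and 100% = peptide-only wells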
Target sequence (Q07820 whole entry, looked up): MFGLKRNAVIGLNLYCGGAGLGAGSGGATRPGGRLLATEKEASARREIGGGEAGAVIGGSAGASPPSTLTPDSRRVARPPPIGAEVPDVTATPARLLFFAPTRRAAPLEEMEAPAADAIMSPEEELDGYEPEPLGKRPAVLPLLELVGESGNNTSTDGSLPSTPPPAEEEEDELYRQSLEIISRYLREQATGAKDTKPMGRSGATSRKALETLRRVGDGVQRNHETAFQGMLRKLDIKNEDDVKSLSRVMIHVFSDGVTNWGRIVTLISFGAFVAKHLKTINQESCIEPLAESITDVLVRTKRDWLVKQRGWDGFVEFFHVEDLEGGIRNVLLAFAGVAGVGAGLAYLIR
Mcl-1 Bim block: inhibitors of Bim peptide binding to Mcl-1, primary screen, biochemical, bead-based flow cytometry, multiplex. Induced myeloid leukemia cell differentiation protein Mcl-1 (Homo sapiens), Q07820. Bim peptide-Mcl-1 binding. inhibition, % at 10 µM. 0.1% of 190,000 active. AID 1009, 2008; in the data active = inhibition above about 40%;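 note: 0% = no compound tracer wells and 100% = peptide blocker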
Mcl1-Bid inh: Mcl-1/Bid binding inhibitors, primary screen, biochemical, TR-FRET, 1536-well; inhibition, % at 21.7 µM; 0.97% of 220,000 active; TR-FRET Mcl-1/Bid-Dy647 peptide binding;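 active = compounds that cut the binding signal by more than half at the single screening dose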;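 note: His-tagged Mcl-1 with europium anti-His antibody binding Bid BH3 peptide; 0% = Mcl-1 plus peptide wells and 100% = peptide-only wells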
DSG3 Ab inh: inhibitors of pemphigus antibody binding to DSG3, primary screen, biochemical, bead-based, flow cytometry, scFv-GFP; Desmoglein-3 (Homo sapiens), P32926; DSG3-coupled beads, scFv-anti-DSG3-GFP binding; hits give low values; binding (percent of control), % at 10 µM; 0.48% of 310,000 active; AID 588358, 2011;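 active = binding more than 3 SD below its plate's average and above zero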;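 note: hits lower antibody fragment binding to DSG3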
MCL1-BIM inh: inhibitors of MCL1 binding to BIM-BH3, primary screen, biochemical, fluorescence polarization. AID 2057, 2009. Induced myeloid leukemia cell differentiation protein Mcl-1 (Homo sapiens), Q07820. 0.68% of 320,000 active. inhibition, % at 10.9 µM. GST-MCL1 / FITC-Bim-BH3 fluorescence polarization;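 active = inhibition above the mean inhibition of all tested compounds plus 3 SD, set per campaign, cut at about 40% in these data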;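 note: 0% = DMSO wells and 100% = unlabeled Bim-BH3 peptide control; higher means more loss of mP so more displacement of Bim peptide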
An asterisk follows results filed as active; i = inactive; ? = inconclusive; . = no result shown; + = active, no number. Shown are actives, neighbours in structure and some others; about 2.3% of the full set was active somewhere.

SMILES	T cell modulator	Mcl1 Noxa PPI	Mcl-1 Bim block	Mcl1-Bid inh	DSG3 Ab inh	MCL1-BIM inh
Nc1c(C(=O)c2ccccc2)oc2ccc(Br)cc12	322.1	-6.6	-2.0	-79.8	89.9	-4.3
COC(=O)c1cc(C(=O)c2cc(F)ccc2O)cn2c(=O)c3c(C)c(C)sc3nc12	162.8	8.5	.	-6.9	89.8	-2.2
C=CCC1(CC=C)CCCN1C(=O)C1CCC(=O)N(CCc2ccc(OC)cc2)C1 (stereo not given)	269.1	.	.	.	.	2.1
Cc1nnc(NC(=O)c2ccco2)s1	391.7	-2.8	-1.0	-15.0	96.2	-5.3
Cc1cccc(NC(=O)CCN2C(=O)c3ccccc3S2(=O)=O)c1C	445.2	.	.	.	108.7	0.1
CN(C)c1ccc(NS(=O)(=O)c2cccc(Cl)c2)cc1	361.6	83.9*	0.0	-21.2	114.1	18.5
CCOC(=O)C1=C(CSc2nc3c(cc2C#N)CN(C)CC3)OC(N)=C(C#N)C1c1ccc(F)cc1 (stereo not given)	423.0	13.7	0.0	-62.2	100.2	42.9*
CCOc1ccc(C(=O)Nc2cc(NC(=O)c3ccc(OCC)c(Cl)c3)cc(C(=O)O)c2)cc1Cl	.	83.5*	-2.0	5.0	98.4	.
COc1ccc(OC)c(C2C3CN(C(C)C)CC=C3C(C#N)=C(N)C2(C#N)C#N)c1 (stereo not given)	306.9	2.8	-5.0	-33.8	103.2	95.6*
C#CCOCCOCCOCCNc1nc(N2CCN(C(=O)[C@H]([C@@H](C)CC)n3cc([C@@H](N)CO)nn3)CC2)nc(N2CCN(C(=O)[C@H]([C@@H](C)CC)n3cc([C@@H](N)CO)nn3)CC2)n1	.	11.4	.	-38.5	.	.
C=CCN1CCN(C(=O)c2ccc3c(c2)OCO3)CC1	233.6	.	.	.	?	2.0
COc1ccc(CNC(=O)c2cc3c(=O)n4ccccc4nc3n(Cc3cccnc3)c2=N)cc1	287.5	58.6*	1.0	7.9	107.7	21.3
COc1ccccc1CCCNC(=O)C1CCC(=O)N(CCc2ccc(Cl)cc2)C1 (stereo not given)	0.0	.	.	.	96.6	3.3
O=C(CSCc1ccc(Cl)cc1)Nc1ccc(-c2nnc(-c3ccccc3)o2)cc1	271.1	30.1	-6.0	59.3*	100.2	0.4
COc1ccc(S(=O)(=O)N2CCCCC2)cc1NC(=O)c1[nH]c(C)c(C(C)=O)c1C	254.3	.	.	.	103.0	.
COc1ccc(Cn2c(=N)c(C(=O)NC3CCCCC3)cc3c(=O)n4ccccc4nc32)cc1	163.8	.	.	.	106.5	-3.4
COC(C(=O)Nc1ccnn1C1CCN(Cc2cnn(C(C)C)c2)CC1)c1ccccc1 (stereo not given)	417.4	.	.	.	?	-10.4
C=CCc1ccc(OCCCN2CCCC(C)C2)c(OC)c1 (stereo not given)	790.7	12.3	-4.0	59.0*	99.6	6.7
COc1ccc(S(=O)(=O)N2CCC(C(N)=O)(N3CCCCC3)CC2)cc1	272.4	-11.7	0.0	-21.5	109.5	-3.2
CC(=O)c1ccc(OCc2cc(C(=O)N(C)CC3COc4ccccc4O3)no2)cc1 (stereo not given)	.	.	.	.	103.2	.
N#Cc1nc(COc2ccc(F)cc2)oc1N1CCN(Cc2ccccc2)CC1	229.5	2.8	1.0	76.8*	109.2	7.5
O=C(N/N=C(\CC(=O)c1cccs1)C(F)(F)F)c1ccncc1	426.4	40.4	.	65.5*	96.3	2.9
COc1cc2c(cc1NC(=O)C(Cl)Cl)-c1ccc(NC(=O)C(Cl)Cl)cc1C2	.	.	.	.	89.4	.
CS(=O)(=O)c1ccc(C(=O)Nc2nc(-c3ccco3)c(-c3ccco3)s2)cc1	.	.	.	.	101.0	.
O=C(OCc1ccccc1)N(CCF)c1cn(Cc2ccccc2)c(=O)n(Cc2ccccc2)c1=O	.	.	.	.	94.8	.
SMILES	T cell modulator	Mcl1 Noxa PPI	Mcl-1 Bim block	Mcl1-Bid inh	DSG3 Ab inh	MCL1-BIM inh
O=[N+]([O-])c1cc(-c2ccc(/C=N/c3nc4ccccn4c3-c3ccco3)o2)ccc1Cl	253.8	65.3*	1.0	64.6*	93.0	30.4
C#CCOCCOCCOCCNc1nc(N2CCN(C(=O)[C@H](CCC(=O)O)n3cc(C(N)CC(C)C)nn3)CC2)nc(N2CCN(C(=O)[C@H](Cc3ccc(O)cc3)n3cc(C(N)CC(C)C)nn3)CC2)n1 (stereo not given in full)	358.8	32.1	0.0	59.0*	114.3	10.6
COc1cc2c(cc1OC)-c1cc3ccc4c(c3c[n+]1CC2)OCO4	666.9	-184.8	0.0	-14.6	116.8	+
COc1ccc(OC)c(Nc2cc(C)nc3nc(C)nn23)c1	262.6	4.5	0.0	-20.7	82.0*	5.9
O=C(NCc1cccnc1)/C(=C/c1ccc(-c2cccc(Cl)c2)o1)S(=O)(=O)c1ccccc1	370.5	37.6	-6.0	56.9*	99.2	11.2
CC(C)Cn1c(N)c(C(=O)COC(=O)c2cc(-c3ccccc3)nc3ccccc23)c(=O)n(C)c1=O	103.5	7.1	-1.0	10.2	97.2	-9.8
N#C/C(=C/c1ccc(OCc2ccc(C(=O)O)cc2)c(Br)c1)c1cccc(F)c1	363.0	74.3*	-8.0	-43.0	101.3	9.0
CN1/C(=C/C2CC(=O)N(c3cccc4ccccc34)C2=O)C(C)(C)c2ccccc21 (stereo not given)	627.8	53.9*	0.0	-38.3	124.0	-66.6
O=C(CN1CCN(CCN2C(=O)c3cccc4cccc(c34)C2=O)CC1)c1ccc(F)cc1	227.1	18.2	-1.0	97.8*	.	11.6
NC(=O)N/N=C/c1ccc(N2CCOCC2)s1	237.0	32.7	-4.0	-77.6	107.3	-79.9
C=CCC1(CC=C)CCCN1C(=O)C1CCC(=O)N(CCc2ccccc2)C1 (stereo not given)	65.7*	.	.	.	.	8.3
Cc1cc2cc(CNC(=O)Nc3ccccc3)ccc2[nH]1	479.1	-13.0	1.0	-51.4	76.2*	-4.4
CC(=O)NC1=C(NC2CCS(=O)(=O)C2)C(=O)c2ccccc2C1=O (stereo not given)	103.4	94.3*	3.0	-16.3	79.8	20.2
COc1ccc(Cl)cc1NC(=O)CN(C)C(C)C(=O)NC(=O)NC1CCCCC1 (stereo not given)	i	.	.	.	101.5	-2.2
CC(=O)c1ccc(NC(=O)CN(c2c(C)cccc2C)S(C)(=O)=O)cc1	212.6	.	.	.	96.1	.
C#CCn1cc(/C=N/NC(=O)COc2cccc3cccnc23)c2ccccc21	190.1	69.7*	-7.0	85.5*	113.0	-14.1
CCOC(=O)c1snc(-c2ccc(F)cc2)c1N	419.3	-9.1	66.0*	-17.7	99.4	4.4
N#CCCN(C(=O)COC(=O)c1cc(S(=O)(=O)N2CCOCC2)ccc1Cl)c1ccc(F)cc1	327.1	.	.	.	99.0	-1.9
O=C1CN(c2ccc(Cl)cc2)C(=O)CN1NC(=S)Nc1ccc(Cl)cc1	439.2	8.0	0.0	-66.2	60.6*	7.5
CCOc1ccc(C=NNC(=O)c2ccc(-n3cnnn3)cc2)cc1	191.2	.	.	.	80.2	.
Cc1ccc(C(=O)Nc2ccc(N3CCCC3)cc2)cc1	238.9	77.5*	-1.0	-35.2	97.7	1.3
CSc1ccc(CNC(=O)Cc2ccc(NC(=O)C3=C(C)OCCS3)cc2)cc1	117.7	.	.	.	54.0*	9.7
O=C(CSc1nnc(-c2ccncc2)n1-c1ccc(F)cc1)NC(=O)NCc1ccco1	235.6	63.2*	-4.0	-0.4	99.0	6.2
COc1cc(-c2ccc(Nc3ccccc3C(=O)O)c(OC)c2)ccc1Nc1ccccc1C(=O)O	.	105.3*	.	97.5*	56.2	.
O=C1OC=NC1=Cc1ccccc1	.	.	.	.	91.4	.
CCOc1ccc(S(=O)(=O)N(CC(=O)N/N=C/c2ccc(-c3ccc([N+](=O)[O-])cc3)o2)c2ccccc2)cc1	141.1	65.1*	6.0	33.0	103.0	7.6
C#CCOCCOCCOCCNc1nc(N2CCN(C(=O)[C@H](CCCCN)n3cc([C@@H](N)CO)nn3)CC2)nc(N2CCN(C(=O)[C@H](Cc3cc4ccccc4[nH]3)n3cc([C@@H](N)Cc4ccc(O)cc4)nn3)CC2)n1	368.6	35.5	-3.0	42.8	.	10.2
